Compound activity: PubChem, Johns Hopkins Ion Channel Center
RGS4 block: RGS4 inhibitors, primary screen, cell-based, HEK293 M3R inducible RGS4, calcium flux; Fluo-4 calcium flux; stronger effect = higher value; triggered by carbachol at its EC20; B-score at 10 µM; Regulator of G-protein signaling 4 (Homo sapiens), P49798; 310,000 tested, 0.45% active;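 active = B-score, a plate-corrected calcium signal, over three deviations above library mean, with baseline fluorescence within five deviations of library mean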;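 note: RGS4 expression induced by doxycycline in cells with stable M3 receptor; B-score is computed from the integrated fluorescence ratio over baseline after carbachol; higher B-score means a larger calcium signal and so more RGS4 inhibition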
Target sequence (P49798 whole entry, looked up): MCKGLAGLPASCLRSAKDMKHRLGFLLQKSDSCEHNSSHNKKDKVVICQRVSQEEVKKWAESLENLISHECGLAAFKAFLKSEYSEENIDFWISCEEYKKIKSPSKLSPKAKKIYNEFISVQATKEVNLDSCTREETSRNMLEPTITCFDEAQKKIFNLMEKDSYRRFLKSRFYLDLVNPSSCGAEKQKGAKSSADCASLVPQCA
RGS4 pot: RGS4 potentiators or activators, primary screen, cell-based, HEK293 M3R inducible RGS4, calcium flux; carbachol calcium flux Fluo4; stronger effect = lower value; 310,000 tested, 0.92% active; B-score at 10 µM; AID 463111, 2010;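 active = B-score of the integrated calcium signal more than 4 SD below the library mean, with starting fluorescence not abnormally high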;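 note: negative B-score means reduced calcium response which marks RGS4 activation or potentiation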
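System: HEK293 FlpIn-TREx cells, stable M3R, doxycycline-inducible RGS4. Timing: overnight RGS4 induction, 30 min dye load 37 °C, 20 min compound RT. Also added: carbachol, ECmax concentration. Measured by: Fluo4 fluorescence kinetic imaging of calcium. Evaluation: integrated calcium ratio converted to B score.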
MrgX1 PAM: positive allosteric modulators of MrgX1, primary screen, HEK293 cells, Fluo-4 calcium flux. FDSS; stronger effect = higher value. 310,000 tested, 0.63% active. AID 588675, 2011. Mas-related G-protein coupled receptor member X1 (Homo sapiens), Q96LB2. B-score at 10 µM;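 active = plate-corrected calcium response at least 3 library SD above typical, normal starting fluorescence, not activating the receptor alone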;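 note: compound read alongside a low EC10 to EC30 dose of BAM8-22 agonist; peak minus trough fluorescence over baseline measured at the second addition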
Target sequence (Q96LB2 whole entry, looked up): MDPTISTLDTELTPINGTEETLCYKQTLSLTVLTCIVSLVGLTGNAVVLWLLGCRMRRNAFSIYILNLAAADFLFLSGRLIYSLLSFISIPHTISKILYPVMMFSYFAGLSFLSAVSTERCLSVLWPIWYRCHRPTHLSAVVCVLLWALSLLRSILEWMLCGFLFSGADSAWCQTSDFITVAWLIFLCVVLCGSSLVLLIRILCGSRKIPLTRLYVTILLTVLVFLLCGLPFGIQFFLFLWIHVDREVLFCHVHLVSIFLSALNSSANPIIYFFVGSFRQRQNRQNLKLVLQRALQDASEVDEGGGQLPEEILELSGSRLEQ
MrgX1 agonist: agonists of human MrgX1 receptor, primary screen, HEK293 cells, Fluo-4 calcium flux; Mas-related G-protein coupled receptor member X1 (Homo sapiens), Q96LB2; Fluo-4 calcium fluorescence, agonist mode; stronger effect = higher value; B-score at 10 µM; 310,000 tested, 0.44% active; AID 588627, 2011;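 active = calcium response B-score plate-corrected fluorescence ratio at least 3 library SD, with starting fluorescence B-score inside 5 SD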
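Material: MrgX1-expressing HEK293 cells / Dosing: compound as first of three additions / Incubation: overnight seeding, then 1 h dark dye loading / Signal: Fluo-4 NW calcium fluorescence / Evaluation: B-scored fluorescence response ratio / Benchmarks: positive and negative control wells on each plate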
MrgX1 antagonist: antagonists of human MrgX1 receptor, primary screen, HEK293 cells, Fluo-4 calcium flux; BAM8-22 antagonism; stronger effect = lower value; B-score at 10 µM; 310,000 tested, 1.3% active;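 active = calcium-response B-score plate-corrected more than 3 library SD below zero, starting fluorescence within 5 deviations, no agonist response on first addition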;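 note: peak minus trough fluorescence over baseline after final BAM8-22 challenge near maximal dose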
Each line names hits and unclear results; the compound was inactive in the other large screens. Only some compounds are listed: those with a hit (about 3.5% of all), similar ones and a draw of the others.

O=C(Cn1nnc2ccccc21)NNC(=S)NC1CCCCC1	none
COc1ccc(CCN2CC(C(=O)OCC(=O)Nc3c(C)nn(-c4ccccc4)c3C)CC2=O)cc1OC (configuration not stated)	none
COc1ccc2[nH]c3c(c2c1)CCNC3c1ccc([N+](=O)[O-])o1 (configuration not stated)	MrgX1 antagonist -5.6
CCOC(=O)/C(=N/Nc1ccc(C)cc1)S(=O)(=O)c1ccc(Cl)cc1	RGS4 pot -8
COc1ccc(CCN(C(=O)c2cccc(F)c2)C2CC(=O)N(c3ccccc3)C2=O)cc1 (configuration not stated)	none
Cc1ccc([C@@H]2CC=C(C(=O)O)[C@H](c3ccc(F)cc3)N2S(=O)(=O)c2ccc(C)cc2)cc1	none (no result: RGS4 block, RGS4 pot)
COc1ccc(CCNC(=O)c2csc3c2CCCC3)cc1	none
COC(=O)c1ccc(C)c(NC(=O)CCNC(=O)c2ccc([N+](=O)[O-])cc2)c1	none
COc1ccc(CCNC(=O)CC(C)(C)CC2=NS(=O)(=O)c3ccccc3N2)cc1OC	none
CCCOc1cccc(-c2cc(C(=O)N/N=C/c3cccnc3)c3ccccc3n2)c1	RGS4 pot -8.1
CC(C)c1nnc(NC(=O)COc2ccccc2[N+](=O)[O-])s1	none
Cc1nnc(N2C(=O)C(=O)/C(=C(/O)c3ccc4c(c3)OCCO4)C2c2ccc([N+](=O)[O-])cc2)s1 (configuration not stated)	none
Cc1ccc(NC(=O)c2nn(C34CC5CC(CC(C5)C3)C4)cc2[N+](=O)[O-])cc1	MrgX1 antagonist -5
CCN(CC)CCCNC(=O)CSc1c2c(nc3cc(Cl)ccc13)CCCC2	RGS4 pot -7.23
O=C(Cc1ccc([N+](=O)[O-])cc1)N1CCCCCC1	none
O=S(=O)(c1ccc(F)cc1)n1ccc(-c2cccc(OCc3ccc(Cl)cc3Cl)c2)n1	MrgX1 antagonist -8.1
O=C1C2C3C=CC(CC3)C2C(=O)N1c1cccc(Br)c1 (configuration not stated)	none
COc1ccc(OCc2n(CC(=O)OC3CC(C)CCC3C(C)C)c3ccccc3[n+]2C)cc1 (configuration not stated)	MrgX1 antagonist -14.3
CC(C)Sc1nnc(NC(=O)c2ccc3c(c2)OCO3)s1	none
Cc1ccc(-n2nnnc2-c2cccs2)cc1[N+](=O)[O-]	RGS4 pot -7.4
O=C(N/N=C/c1cccc(OC(=O)N2CCOCC2)c1)c1cccs1	none
Cc1cccc(C(=O)NNC(=O)CCC(=O)Nc2cccc(Cl)c2C)c1	MrgX1 antagonist -6.94
CCOc1cc2c(cc1/C=C/c1noc(C)c1[N+](=O)[O-])OC(C)C2 (configuration not stated)	MrgX1 agonist 41
OC(c1cc(-c2ccc(C(F)(F)F)cc2)nc(C(F)(F)F)c1)C1CCCCN1 (configuration not stated)	RGS4 pot -7.8, MrgX1 antagonist -5.4
COCCN(C(=O)COc1ccccc1C#N)c1c(N)n(Cc2ccccc2)c(=O)[nH]c1=O	none
CC1CCN(c2nc(CN3CCCCC3)nc3scc(-c4ccccc4)c23)CC1	RGS4 pot -7.4
O=C(/C=C/c1ccccc1)Nc1cccnc1	none
CC(C)N1CCc2c(sc(NC(=O)c3cc(-c4cccs4)nc4ccccc34)c2C(N)=O)C1	RGS4 pot -11
CCCCCCCCCCCC(=O)c1c(O)cccc1O	RGS4 pot -9.2
NC(=O)c1coc(-c2ccccc2)n1	RGS4 pot -7.1
CC(=O)N1CCN(c2ccc(NC(=O)C(C)Oc3ccc(Cl)cc3Cl)cc2)CC1 (configuration not stated)	MrgX1 antagonist -7.1
NC(=O)CSc1nnc(COc2ccc3ccccc3c2)o1	none
Cc1ccnc(NC(=O)CCc2c[nH]c3ccccc23)c1	none
Cc1cccc(NC2=C(NC(=O)c3ccccc3)C(=O)c3ccccc3C2=O)c1	MrgX1 PAM 10
CCN(CCn1cccn1)C(=O)CC1C(=O)NCCN1Cc1ccc(F)cc1 (configuration not stated)	MrgX1 agonist 29
COc1ccc(N/C=C2\C(=O)CCc3c2oc2cc(Cl)c(O)c(Cl)c32)cc1	MrgX1 antagonist -4.99
COc1cc(/C=C2\SC(=S)N(C(Cc3ccccc3)C(=O)O)C2=O)ccc1O (configuration not stated)	MrgX1 agonist 56
CCn1c(C)nc2cc(C(=O)NNC(=O)Nc3cccc(Cl)c3)ccc21	MrgX1 antagonist -6.3
COc1ccc(CNC(=O)CN(C(=O)c2snc(C(N)=O)c2N)c2ccccc2F)cc1	MrgX1 PAM 6.49
CSc1ccccc1OCc1cc(C(=O)N2CCc3sccc3C2)no1	RGS4 pot -7.8
CCSc1nnc(NC(=O)COc2ccccc2[N+](=O)[O-])s1	MrgX1 PAM 8.6
CCOc1cc(/C=C2/C(=N)N3N=C(CC)SC3=NC2=O)ccc1OC(=O)c1ccco1	MrgX1 agonist 34.1
CNc1nc(SCC(=O)Nc2ccccc2)nc(N2CCOCC2)n1	none
O=C(Nc1cc2c3c(c1)CC(=O)N3CCC2)c1ccccc1Br	none
COc1ccc(-c2ccc(NC(=O)c3ccc(Br)o3)cc2)nn1	none
CC(=O)N1c2c(cc(Br)cc2S(=O)(=O)N2CCN(c3ccccc3F)CC2)CC1C (configuration not stated)	MrgX1 antagonist -7.75
Oc1ccc(C=Nc2ccc(N3CCOCC3)cc2)c(O)c1	none
CCc1nn(CC(=O)N2CCN(c3ccc(OC)cc3)CC2)c(=O)c2cc3occc3n12	none
C=C(C)CSc1nc2sc3c(c2c(=O)n1-c1ccccc1)CCN(C)C3	RGS4 pot -7.5
Cc1ccc(-c2cc(C(=O)Nc3ccncc3)c3ccccc3n2)cc1	MrgX1 antagonist -7.6
CCCCn1c(SCc2cccc([N+](=O)[O-])c2)nc2ccsc2c1=O	RGS4 pot -8.1
COc1ccccc1CC(=O)Nc1nc(-c2ccc(F)c(F)c2)cs1	none
CCCOc1cccc(-c2cc(C(=O)N/N=C/c3ccccn3)c3ccccc3n2)c1	RGS4 pot -9.1
COc1cc(N2C(=O)C=CC2=O)c(OC)cc1Cl	RGS4 pot -7.1
Cc1cccc(NC(=O)CN2C(=O)S/C(=C\C(=O)Nc3ccc(Cl)cc3)C2=O)c1	MrgX1 antagonist -5.74
